Measured values: ChEMBL document CHEMBL3856284, “Discovery, design and synthesis of 6H-anthra[1,9-cd]isoxazol-6-one scaffold as G9a inhibitor through a combination of shape-based virtual screening and structure-based molecular modification” (Bioorg Med Chem, 2016)

Key:
[1] = Antiproliferative activity against human HCT116 cells assessed as inhibition of cell viability after 72 hrs by MTT assay; assay type: functional, cell-based; conditions: HCT-116, 72 h
[2] = Antiproliferative activity against human MCF7 cells assessed as inhibition of cell viability after 72 hrs by MTT assay; assay type: functional, cell-based; conditions: MCF7, 72 h
[3] = Antiproliferative activity against human HepG2 cells assessed as inhibition of cell viability after 72 hrs by MTT assay; assay type: functional, cell-based; conditions: HepG2, 72 h
[4] = target: T1, Histone-lysine N-methyltransferase EHMT2 (Homo sapiens, UniProt Q96KQ7); assay: Inhibition of G9a (unknown origin) using biotinylated-histone H3 (1 to 21 residues)/S-adenosyl-methionine as substrate/methyl donor after 3 hrs by AlphaScreen assay
T1 sequence (Q96KQ7 whole entry): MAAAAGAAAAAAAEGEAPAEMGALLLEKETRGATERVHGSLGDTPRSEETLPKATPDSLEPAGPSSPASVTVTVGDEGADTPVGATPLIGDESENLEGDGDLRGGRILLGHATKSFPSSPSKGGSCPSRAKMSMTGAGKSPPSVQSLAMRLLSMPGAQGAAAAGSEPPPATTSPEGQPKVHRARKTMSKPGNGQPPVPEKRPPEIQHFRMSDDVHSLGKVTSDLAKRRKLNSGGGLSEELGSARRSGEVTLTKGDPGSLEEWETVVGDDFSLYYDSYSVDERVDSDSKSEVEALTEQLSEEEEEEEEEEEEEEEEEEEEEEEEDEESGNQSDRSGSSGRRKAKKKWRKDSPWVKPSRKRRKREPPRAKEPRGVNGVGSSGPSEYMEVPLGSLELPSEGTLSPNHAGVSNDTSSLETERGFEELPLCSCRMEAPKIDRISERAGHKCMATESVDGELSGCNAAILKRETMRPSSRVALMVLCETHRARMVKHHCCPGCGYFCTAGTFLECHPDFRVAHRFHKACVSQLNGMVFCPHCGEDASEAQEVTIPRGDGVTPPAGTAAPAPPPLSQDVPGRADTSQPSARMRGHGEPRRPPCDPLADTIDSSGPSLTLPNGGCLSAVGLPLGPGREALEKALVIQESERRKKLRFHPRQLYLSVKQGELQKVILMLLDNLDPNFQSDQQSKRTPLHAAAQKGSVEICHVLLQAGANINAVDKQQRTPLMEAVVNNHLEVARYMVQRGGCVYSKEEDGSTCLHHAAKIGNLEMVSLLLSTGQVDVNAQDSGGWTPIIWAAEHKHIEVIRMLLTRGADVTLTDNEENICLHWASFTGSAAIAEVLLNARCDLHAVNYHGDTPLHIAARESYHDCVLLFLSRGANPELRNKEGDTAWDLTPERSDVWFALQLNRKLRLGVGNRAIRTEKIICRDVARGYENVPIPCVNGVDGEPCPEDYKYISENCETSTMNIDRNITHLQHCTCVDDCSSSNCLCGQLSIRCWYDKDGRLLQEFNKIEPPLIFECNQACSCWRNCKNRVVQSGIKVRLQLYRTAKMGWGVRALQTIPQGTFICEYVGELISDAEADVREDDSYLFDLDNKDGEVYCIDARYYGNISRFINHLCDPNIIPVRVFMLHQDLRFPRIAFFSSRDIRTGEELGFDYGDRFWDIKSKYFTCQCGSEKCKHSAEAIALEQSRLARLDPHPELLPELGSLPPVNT
In short: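 AlphaScreen G9a assay. Compounds were first screened at 10 µM. IC50 came from concentration-response curves of ten escalating concentrations (0.1 nM–10 µM), using two independent experiments, reported as mean ± SD.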

[5] = target: T1, Histone-lysine N-methyltransferase EHMT2; assay: Inhibition of G9a (unknown origin)

Row | IC50 [4] [µM] | EC50 [5] [µM] | SMILES | IC50 [1] [µM] | IC50 [2] [µM] | IC50 [3] [µM]
1 |  |  | CCN1CCN(c2cc(Nc3ccc(C)cc3)c3c4c(onc24)-c2ccccc2C3=O)CC1 | > 200 | > 200 | > 200
2 |  |  | COc1ccc(Nc2cc(N3CCCC3)c3noc4c3c2C(=O)c2ccccc2-4)cc1 | > 200 | > 200 | 66.7
3 | 1.87 |  | CN1CCN(c2cc(NCCN3CCCCC3)c3c4c(onc24)-c2ccccc2C3=O)CC1 | 4.56 | 8.37 | 8.34
4 | 6.89 |  | CN1CCN(c2cc(NCCN3CCCC3)c3c4c(onc24)-c2ccccc2C3=O)CC1 | 6.23 | 13.9 | 27.8
5 | 2.98 |  | CN(C)c1cc(NCCCN2CCCC2)c2c3c(onc13)-c1ccccc1C2=O | 11.3 | 8.61 | 16.9
6 | 3.87 |  | CN(C)c1cc(NCCN2CCCC2)c2c3c(onc13)-c1ccccc1C2=O | 6.99 | 28 | 24.9
7 | 3.48 |  | CCN1CCN(c2cc(NCCN3CCCC3)c3c4c(onc24)-c2ccccc2C3=O)CC1 | 4.34 | 20.8 | 8.32
8 |  |  | CCN1CCN(c2cc(Nc3ccccc3F)c3c4c(onc24)-c2ccccc2C3=O)CC1 | > 200 | > 200 | > 200
9 | 3.96 |  | CN1CCCN(c2cc(NCCN3CCCC3)c3c4c(onc24)-c2ccccc2C3=O)CC1 | 3.2 | 8.26 | 9.35
10 |  |  | COc1cc2c(NC3CCN(C(C)C)CC3)nc(C3CCCCC3)nc2cc1OCCCN1CCCC1 | 3.35 | 6.99 | 3.7
11 | 5.97 |  | CN(C)CCNc1cc(N2CCCC2)c2noc3c2c1C(=O)c1ccccc1-3 | 52.9 | 17.6 | 20.5
12 | 3.22 |  | O=C1c2ccccc2-c2onc3c(N4CCN(c5ccccc5)CC4)cc(NCCN4CCCC4)c1c23 | 4.28 | 3.77 | 10.8
13 | 4.84 |  | CN(C)CCNc1cc(N2CCN(C)CC2)c2noc3c2c1C(=O)c1ccccc1-3 | 18.2 | 10.8 | 28.6
14 | 2.49 |  | CN1CCCN(c2cc(NCCN3CCCCC3)c3c4c(onc24)-c2ccccc2C3=O)CC1 | 3.96 | 5.08 | 6.21
15 | 4.57 |  | O=C1c2ccccc2-c2onc3c(N4CCN(c5ncccn5)CC4)cc(NCCN4CCCC4)c1c23 | 3.36 | 4.06 | 3.1
16 | 3.47 |  | CN(C)CCNc1cc(N(C)C)c2noc3c2c1C(=O)c1ccccc1-3 | 30.7 | 16.6 | 12.3
17 | 39.2 |  | COc1ccc(Nc2cc(N3CCN(C)CC3)c3noc4c3c2C(=O)c2ccccc2-4)cc1 | 140 | > 200 | > 200
18 | 3.84 |  | CN(C)CCNc1cc(N2CCN(c3ncccn3)CC2)c2noc3c2c1C(=O)c1ccccc1-3 | 4.39 | 4.31 | 9.14
19 | 3.75 |  | CN(C)CCNc1cc(N2CCCCC2)c2noc3c2c1C(=O)c1ccccc1-3 | 25.4 | 10.3 | 15.6
20 |  | 5 | COC(=O)c1ccc2c(c1)nc(NC(=O)c1ccccc1)n2CCCc1ccccc1 |  |  | 
21 | 1.22 |  | O=C1c2ccccc2-c2onc3c(N4CCCC4)cc(NCCN4CCCC4)c1c23 | 7.46 | 10.8 | 24.9
22 |  |  | CCN1CCN(c2cc(Nc3ccc(OC)cc3)c3c4c(onc24)-c2ccccc2C3=O)CC1 | > 200 | > 200 | > 200
23 | 2.68 |  | O=C1c2ccccc2-c2onc3c(N4CCN(c5ccccc5)CC4)cc(NCCN4CCCCC4)c1c23 | 5.32 | 1.22 | 10.4
